Source: PubChem BioAssay
HCT116 bCat-KO: primary screen for growth suppressors in beta-catenin knockout HCT116 cells (colon tumor, human); HCT116 beta-catenin knockout viability, CellTiter-Glo, 60 h; active compounds read low; viability, % at 10 µM; actives 1.5% (n = 140,000);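 active = viability at or under a set limit, the compound median less 4 SD, cut at about 6% in these data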;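 also: 0% = Hyamine 1622 control at 20 µM and 100% = untreated cell control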
Autophagy mod: autophagy modulators in MEF cells, primary screen, imaging, high-content, MEF GFP-LC3; AID 463193, 2010; calls only at 10 µM (by protocol); actives 0.98% (n = 190,000); MEF GFP-LC3 puncta imaging; test concentration mostly 10 µM;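 active = percentage of spot-positive cells more than 3 SD above its plate mean, without a fluorescence outlier flag or 80% toxicity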;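 also: spot-positive cell cutoff set from DMSO-treated cells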
L major viab: Leishmania major promastigote growth inhibition, primary screen; Leishmania major promastigotes, resazurin fluorescence viability; inhibition, % at 10 µM; actives 9% (n = 200,000); AID 1063, 2008; in the data active = inhibition above about 50%;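 also: promastigotes grown with compound for 44 hours at 28 °C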
HCT116 PTEN-null: growth suppression of PTEN-null HCT116, primary screen, cell-based, CellTiter-Glo | HCT116 PTEN-null viability, 60 h; active compounds read low | viability, % at 10 µM | actives 1.2% (n = 140,000);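 active = viability at or below a set limit, 4 SD under the median of all tested compounds, cut at about 3.7% in these data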;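 also: PTEN knockout HCT116 line with beta catenin targeted HCT116 as companion control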
Dynein cargo inh: inhibitors of GR-EGFP nuclear translocation, primary screen, dynein cargo transport inhibitor project, imaging, high-content, 3617.4 mouse cells | z-score, hits read low | actives 0.47% (n = 220,000) | test concentration mostly 20 µM; stimulated with dexamethasone, 1 µM; active compounds read low;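 active = plate z-score of nuclear minus cytoplasmic receptor signal below a set negative limit, without overly bright fluorescence or cell loss, cut at about -3.5 in these data, passing the limit was not always enough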;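 also: z-score of nuclear minus cytoplasmic ring GR-EGFP intensity difference per well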
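Buffer or medium: Induction medium lacking tetracycline, stripped serum | Also added: Dexamethasone agonist, 1.0 µM final, for 30 min | Timing: 48 h induction, 1 h compound, 30 min dex at 37 °C | Detection: Formaldehyde fixation, Hoechst nuclear stain, 10x automated fluorescence imaging | Measure: Nuclear versus cytoplasmic GR-EGFP signal, averaged per well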
* hit, by the source's call; i = inactive; . = no result given; + = active, no number. The list is not random: actives were taken first. Their share in the collection is about 9.2%.

SMILES	HCT116 bCat-KO	Autophagy mod	L major viab	HCT116 PTEN-null	Dynein cargo inh
CCOc1ccc(/C=C(\C#N)C(=O)NCC2CCCO2)cc1OCC (centres undefined)	98	i	64*	104	-0.73
O=C(NCC1CCN(c2ccc(S(=O)(=O)N3CCOCC3)cc2)CC1)c1ccc(Cl)cc1	62	i	24	57	1.4
O=C(CN1CCN(c2ccccc2F)CC1)Nc1ccc2c(c1)CCC2	89	i	64*	102	-0.01
COc1ccc(C(=O)Nc2ccc(C3CC3(Cl)Cl)cc2)cc1 (centres undefined)	.	i	-4	.	0.71
CCOc1ccc(C(=O)Nc2cc(-c3nc4ccccc4[nH]3)ccc2Cl)cc1[N+](=O)[O-]	1.2*	i	96*	1.2*	0.52
Cc1ccc2nc(NC3=NC(CC(=O)O)C(=O)N3)nc(C)c2c1 (centres undefined)	.	i	0	.	-0.21
CC(C)CC(=O)N1CCC(O)(CS(=O)(=O)c2ccc(Cl)c(Cl)c2)CC1	.	i	-8	.	0.8
CCCCCCCN(C(=O)CCl)c1cccc(C)c1	70	i	34	67	-3
Cc1cc(OCC(=O)NCCCN2CCOCC2)cc(C)c1Cl	.	i	71*	.	0.4
CCOC(=O)N1CCN(c2cccc(C)c2C)CC1	93	i	-7	87	-0.66
O=C(Cn1cnc([N+](=O)[O-])n1)N/N=C/c1cc(Cl)ccc1O	.	i	100*	.	-1.1
CN(C)c1ccc(N=C/C=C2/N(C)c3ccccc3C2(C)C)cc1	48	i	90*	25	0.15
CCOc1ccc(CNC(=O)c2ccc(Sc3ccc(Cl)cc3)c(NC(C)=O)c2)cc1	76	i	95*	88	1.7
CCCCOCCCNC(=O)CC(C)c1ccccc1 (centres undefined)	102	i	-3	88	0.57
Cc1cc(C)c(O)c(N)c1	.	i	-5	.	-0.68
OCCC1CN(Cc2cccc3nonc23)CCN1Cc1ccsc1 (centres undefined)	.	.	.	.	-0.54
O=C1N/C(=C\c2ccc(O)cc2)C(=O)c2ccccc21	5.8*	i	100*	7	-0.18
Cc1cc(Cl)c(S(=O)(=O)N2CCCCCC2)cc1OCC(N)=O	78	i	67*	66	-0.36
CC(C)N=C1NN=C(c2cccs2)C(CC(=O)O)S1 (centres undefined)	.	.	.	.	-1.3
CN(/N=C\c1ccc(O)c(O)c1)c1nc(-c2ccccc2)cc(-c2ccccc2)n1	29	i	100*	33	-1
N=c1n(CC(=O)c2ccc(Br)s2)c2ccccc2n1Cc1ccccc1	.	.	.	.	3.5
COc1ccc2cc(CN(Cc3ccco3)C(c3nnnn3C3CCCCC3)C(C)C)c(=O)[nH]c2c1 (centres undefined)	34	i	98*	31	-0.33
CC(C)(C)OC(=O)COc1cc(O)c2c(=O)cc(-c3ccccc3)oc2c1	86	i	-4	92	0.58
CSc1cnc2c(N)nc(N(C)C)nc2n1	90	i	58*	87	0.8
C/C(=N\NC(=O)COc1ccc(C)cc1[N+](=O)[O-])c1cccs1	.	i	-2	.	0.33
SMILES	HCT116 bCat-KO	Autophagy mod	L major viab	HCT116 PTEN-null	Dynein cargo inh
O=C1NC(=O)/C(=C\c2ccc(OCc3cccc([N+](=O)[O-])c3)cc2)N1	.	i	-1	.	-0.53
CCN1C(=O)c2cccc3c(NS(=O)(=O)c4ccc(NC(C)=O)cc4)ccc1c23	49	i	6	47	-0.9
CNc1sc(C(=O)c2ccccc2F)c(N)c1-c1nc2ccccc2s1	73	i	6	82	-0.41
COc1ccc([N+](=O)[O-])cc1N(CC(O)CN(CC(C)C)CC(C)C)S(=O)(=O)c1ccccc1 (centres undefined)	50	i	11	54	0.11
CCCNC(=O)NC(=O)COC(=O)c1ccc(S(=O)(=O)N(C)c2ccccc2OC)cc1	.	i	73*	.	1.7
CCN(CCCNC(=O)CN(C)S(=O)(=O)c1cccc2nsnc12)c1cccc(C)c1	107	i	34	95	0.59
COc1ccc(NC(=O)CCN2CCN(S(=O)(=O)c3ccc(Cl)cc3)CC2)cc1	86	i	93*	90	-1.1
COc1ccc(-c2ncc(CN3CCC(CO)(Cc4cccc(OC)c4)CC3)cn2)cc1	.	i	6	.	-0.57
